15 compounds from ChEMBL document CHEMBL1147654, “Synthesis and pharmacological evaluation of novel 9- and 10-substituted cytisine derivatives. Nicotinic ligands of enhanced subtype selectivity” (J Med Chem, 2006) can be followed below.

Usually Ki stands for a measure of affinity in units of concentration, obtained from inhibition or displacement. A high value points to lower affinity. For orientation: Emax means the greatest response seen or fitted, relative to the assay's reference. Broadly, the inhibition is the drop in the measured response relative to a control, in per cent. Read a low inhibition as a weak effect.

Test [1] can be described thus: Selectivity for rat alpha-4-beta-2 nACHR over alpha3beta4 nACHR expressed in human HEK293 cells. Type of test: cell-based. The method in brief:
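Ki ratio (α3β4/α4β2), taken from competition binding Ki values measured on membrane homogenates of stably transfected cells expressing the respective nAChR subtypes.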

Test [2] concerns the target T1, Neuronal acetylcholine receptor; alpha2/beta4 (Rattus norvegicus, UniProt P12389+P12392). Put plainly: Displacement of [3H]epibatidine from rat alpha-2-beta-4 nACHR expressed in human HEK293 cells. Type of test: cell-based. The method, boiled down:
(§1)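 Competition binding in membrane homogenates of stably transfected cells expressing each nAChR subtype, with Ki values derived from displacement.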
(Displacement assays read how much labelled ligand stays bound in the presence of the test substance.)

The target in test [3] is T2, Neuronal acetylcholine receptor; alpha2/beta2 (Rattus norvegicus, UniProt P12389+P12390). The test is described as follows: Displacement of [3H]epibatidine from rat alpha-2-beta-2 nACHR expressed in human HEK293 cells. Type of test: cell-based. The method in brief: as §1
Test [4] deals with T3, Neuronal acetylcholine receptor; alpha4/beta2 (Rattus norvegicus, UniProt P09483+P12390). Put plainly: Displacement of [3H]epibatidine from rat forebrain alpha4beta2 nACHR. The method in brief: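 Competition binding was run on rat forebrain membrane homogenates.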
For test [5], the target named is T4, Neuronal acetylcholine receptor; alpha3/beta4 (Rattus norvegicus, UniProt P04757+P12392). The test is described as follows: Displacement of [3H]epibatidine from rat alpha3beta4 nACHR expressed in human HEK293 cells. Type of test: cell-based. The method, boiled down:
as §1

The target of test [6] is T5, Neuronal acetylcholine receptor; alpha4/beta4 (Rattus norvegicus, UniProt P09483+P12392). The test is described as follows: Displacement of [3H]epibatidine from rat alpha-4-beta-4 nACHR expressed in human HEK293 cells. Type of test: cell-based. The method, boiled down: as §1
Test [7] deals with T6, Neuronal acetylcholine receptor; alpha4/beta2 (Rattus norvegicus) (UniProt P09483+P12390). Put plainly: Efficacy at rat alpha4beta2 nACHR by rubidium efflux assay. Type of test: functional.
In test [8] the target is Neuronal acetylcholine receptor; alpha3/beta4 (Rattus norvegicus) (UniProt P04757+P12392). Put plainly: Efficacy at rat alpha3beta4 nACHR expressed in human HEK293 cells by rubidium efflux assay relative to nicotine. Type of test: functional, cell-based. The method, boiled down: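 Agonist-stimulated 86Rb+ efflux in KXα3β4R2 cells stably expressing rat α3β4 nAChRs. Mean ± standard error of three independent experiments, each in quadruplicate.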

The target in test [9] is T3, Neuronal acetylcholine receptor; alpha4/beta2. Put plainly: Displacement of [3H]epibatidine from rat alpha-4-beta-2 nACHR expressed in human HEK293 cells at 10 uM. Type of test: cell-based.
Test [10] deals with T2, Neuronal acetylcholine receptor; alpha2/beta2. The test is described as follows: Displacement of [3H]epibatidine from rat alpha2beta2 nACHR expressed in human HEK293 cells at 10 uM. Type of test: cell-based.
Test [11] addresses T1, Neuronal acetylcholine receptor; alpha2/beta4. Put plainly: Displacement of [3H]epibatidine from rat alpha-2-beta-4 nACHR expressed in human HEK293 cells at 10 uM. Type of test: cell-based.
Test [12] addresses T5, Neuronal acetylcholine receptor; alpha4/beta4. Put plainly: Displacement of [3H]epibatidine from rat alpha-4-beta-4 nACHR expressed in human HEK293 cells at 10 uM. Type of test: cell-based.
Test [13] in a line: Displacement of [3H]epibatidine from rat […] nACHR expressed in human HEK293 cells at 10 uM. Type of test: cell-based.
For test [14], the target named is T4, Neuronal acetylcholine receptor; alpha3/beta4. The test is described as follows: Displacement of [3H]epibatidine from rat alpha-3-beta-4 nACHR expressed in human HEK293 cells at 10 uM. Type of test: cell-based.
In test [15] the target is Neuronal acetylcholine receptor; alpha3/beta2 (Rattus norvegicus, UniProt P04757+P12390). Put plainly: Displacement of [3H]epibatidine from rat alpha-3-beta-2 nACHR expressed in human HEK293 cells at 10 uM. Type of test: cell-based.
The target in test [16] is T6, Neuronal acetylcholine receptor; alpha4/beta2 (Rattus norvegicus). Put plainly: Inhibition of nicotine-stimulated response at rat alpha-4-beta-2 nACHR at 100 uM. Type of test: functional.

T4 sequence (P04757 whole entry): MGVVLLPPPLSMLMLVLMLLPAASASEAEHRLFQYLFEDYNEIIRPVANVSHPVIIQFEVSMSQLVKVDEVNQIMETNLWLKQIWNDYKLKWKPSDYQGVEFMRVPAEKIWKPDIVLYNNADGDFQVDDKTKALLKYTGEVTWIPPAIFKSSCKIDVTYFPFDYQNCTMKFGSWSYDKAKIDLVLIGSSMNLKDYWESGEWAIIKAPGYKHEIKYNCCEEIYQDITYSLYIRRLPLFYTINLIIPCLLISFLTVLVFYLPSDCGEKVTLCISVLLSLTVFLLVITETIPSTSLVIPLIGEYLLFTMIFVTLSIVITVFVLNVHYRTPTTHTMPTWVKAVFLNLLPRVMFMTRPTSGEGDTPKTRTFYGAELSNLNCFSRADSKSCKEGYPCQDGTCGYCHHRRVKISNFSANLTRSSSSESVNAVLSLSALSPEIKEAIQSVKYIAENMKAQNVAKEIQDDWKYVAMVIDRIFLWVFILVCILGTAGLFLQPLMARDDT
T4 sequence (P12392 whole entry): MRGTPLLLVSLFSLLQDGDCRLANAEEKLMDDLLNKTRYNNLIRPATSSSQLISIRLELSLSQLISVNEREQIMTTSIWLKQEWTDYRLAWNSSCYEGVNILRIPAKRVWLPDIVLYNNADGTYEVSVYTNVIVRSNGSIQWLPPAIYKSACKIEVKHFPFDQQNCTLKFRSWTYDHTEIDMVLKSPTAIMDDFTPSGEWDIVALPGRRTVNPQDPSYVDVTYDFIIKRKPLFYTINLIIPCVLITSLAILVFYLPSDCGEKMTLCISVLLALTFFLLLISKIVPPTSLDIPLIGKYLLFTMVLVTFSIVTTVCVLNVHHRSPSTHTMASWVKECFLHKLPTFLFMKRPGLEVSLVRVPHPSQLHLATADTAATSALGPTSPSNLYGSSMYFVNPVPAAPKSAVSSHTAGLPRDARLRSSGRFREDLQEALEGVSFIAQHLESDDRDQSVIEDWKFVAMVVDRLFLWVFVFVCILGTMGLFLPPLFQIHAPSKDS
Sequence of Neuronal acetylcholine receptor; alpha3/beta2 (P04757 whole entry): as the sequence (P04757 whole entry) above
Sequence of Neuronal acetylcholine receptor; alpha3/beta2 (P12390 whole entry): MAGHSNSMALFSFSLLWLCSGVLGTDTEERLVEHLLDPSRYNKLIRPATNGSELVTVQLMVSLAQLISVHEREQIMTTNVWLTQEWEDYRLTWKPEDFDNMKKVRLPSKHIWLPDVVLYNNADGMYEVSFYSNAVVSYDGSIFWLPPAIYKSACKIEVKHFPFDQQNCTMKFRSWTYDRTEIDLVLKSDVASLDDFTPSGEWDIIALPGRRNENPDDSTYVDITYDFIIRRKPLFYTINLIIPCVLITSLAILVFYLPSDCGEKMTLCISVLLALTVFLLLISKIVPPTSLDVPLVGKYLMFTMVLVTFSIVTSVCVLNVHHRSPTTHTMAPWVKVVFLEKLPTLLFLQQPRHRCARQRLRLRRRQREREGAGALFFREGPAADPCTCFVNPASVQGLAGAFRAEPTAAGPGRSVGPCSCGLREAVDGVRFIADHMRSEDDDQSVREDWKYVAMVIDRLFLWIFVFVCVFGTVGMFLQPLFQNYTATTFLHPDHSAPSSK
T5 sequence (P09483 whole entry): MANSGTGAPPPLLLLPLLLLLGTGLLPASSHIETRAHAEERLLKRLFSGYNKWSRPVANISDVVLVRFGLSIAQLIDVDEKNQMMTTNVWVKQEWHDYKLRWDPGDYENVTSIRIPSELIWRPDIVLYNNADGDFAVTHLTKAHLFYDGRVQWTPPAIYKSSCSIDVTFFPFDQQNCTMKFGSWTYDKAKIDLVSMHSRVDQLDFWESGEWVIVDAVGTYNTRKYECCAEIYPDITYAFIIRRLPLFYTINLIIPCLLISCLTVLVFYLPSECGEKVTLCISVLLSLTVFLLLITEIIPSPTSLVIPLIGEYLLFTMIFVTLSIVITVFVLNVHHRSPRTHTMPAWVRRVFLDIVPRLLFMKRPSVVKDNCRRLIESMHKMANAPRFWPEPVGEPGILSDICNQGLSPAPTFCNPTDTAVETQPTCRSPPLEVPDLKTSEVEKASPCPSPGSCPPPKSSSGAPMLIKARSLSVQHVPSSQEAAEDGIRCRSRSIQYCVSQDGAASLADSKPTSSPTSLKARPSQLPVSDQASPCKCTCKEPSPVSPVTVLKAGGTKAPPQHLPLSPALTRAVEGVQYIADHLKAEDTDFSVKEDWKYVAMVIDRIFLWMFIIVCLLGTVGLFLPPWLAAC
T5 sequence (P12392 whole entry): as the sequence (P12392 whole entry) above
T3 sequence (P09483 whole entry): as the sequence (P09483 whole entry) above
T3 sequence (P12390 whole entry): as the sequence (P12390 whole entry) above
T2 sequence (P12389 whole entry): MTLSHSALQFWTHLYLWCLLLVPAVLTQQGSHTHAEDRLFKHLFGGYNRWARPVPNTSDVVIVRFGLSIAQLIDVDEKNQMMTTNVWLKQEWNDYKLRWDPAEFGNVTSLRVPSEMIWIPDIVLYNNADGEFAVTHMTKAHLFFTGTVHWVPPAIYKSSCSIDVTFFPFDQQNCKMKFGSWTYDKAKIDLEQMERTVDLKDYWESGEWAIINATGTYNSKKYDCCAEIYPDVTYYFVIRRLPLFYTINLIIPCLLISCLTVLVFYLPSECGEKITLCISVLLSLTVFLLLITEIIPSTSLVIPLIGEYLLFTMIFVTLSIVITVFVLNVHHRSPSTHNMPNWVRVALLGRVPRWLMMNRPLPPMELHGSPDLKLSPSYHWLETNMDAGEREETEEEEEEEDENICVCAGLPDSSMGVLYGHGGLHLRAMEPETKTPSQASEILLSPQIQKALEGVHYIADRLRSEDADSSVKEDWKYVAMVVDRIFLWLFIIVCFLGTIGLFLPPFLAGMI
T2 sequence (P12390 whole entry): as the sequence (P12390 whole entry) above
T1 sequence (P12389 whole entry): as the sequence (P12389 whole entry) above
T1 sequence (P12392 whole entry): as the sequence (P12392 whole entry) above

Take `COC(=O)[C@H]1C2CNCC(C2)c2cccc(=O)n21` (single isomer, unassigned): the Ratio in test [1] came out at 13.

For `O=c1cccc2n1C[C@@H]1CNC[C@H]2C1` [CYTISINICLINE], the Ki in test [2] turned out to be 0.00541 µM; in test [3], 0.00107 µM; in [4], 0.00192 µM; in test [5], 0.217 µM; in test [6] it was 0.0021 µM. For the same compound, the Ratio in [1] was 144.

`CN1CCC[C@H]1c1cccnc1`: the Emax in test [7] and in test [8] was 100% throughout.

For the compound `O=c1c(-c2ccc(F)cc2)ccc2n1CC1CNCC2C1` (single isomer, unassigned), in [1], the Ratio was 157.

`O=c1ccccn1CC1CCCNC1` (centres undefined): the inhibitory constant (Ki) was 1.78 µM in [9]; 4.63 µM in test [10]; 159 µM in test [11]; 5.55 µM in [12]; 253 µM in test [13]; 535 µM in test [14]. In addition, in test [15], the affinity corresponds to a Ki of 18.7 µM.

For `Cc1ccc(-c2ccc3n(c2=O)CC2CNCC3C2)s1` (single isomer, unassigned), the Ratio in test [1] is 59.

The compound `C=Cc1ccc2n(c1=O)CC1CNCC2C1` (single isomer, unassigned) showed an Emax in test [7] of 22%.

On to `CCC(=O)[C@H]1C2CNCC(C2)c2cccc(=O)n21` (single isomer, unassigned), for which, in test [1], the Ratio is 18.

In the case of `O=c1ccccn1CC1CCN(Cc2ccccc2)CC1`, the Ki was 1.3 µM in test [9]; 26 µM in [10]; 440 µM in test [11]; 4.5 µM in test [12]; 470 µM in [13]; 620 µM in test [14]. In [15], this compound registered a Ki of 7.3 µM.

On to `Cc1cc2n(c(=O)c1)CC1CNCC2C1` (racemic), for which, in test [1], the Ratio was found to be 3530. For the same compound, the inhibition in test [16] is above 50%. In test [4], this compound yielded a Ki of 0.02 µM.

Take `CN1CCCC(Cn2ccccc2=O)C1` (centres undefined): the inhibitory constant (Ki) in [9] came out at 0.98 µM; in test [10] it was 19 µM; in test [11], 180 µM; in test [12], 2.6 µM; in test [13] it was 76 µM; in test [14], 160 µM. The same compound came in with a Ki in test [15] of 6 µM.

Consider `CCCCc1ccc(-c2ccc3n(c2=O)CC2CNCC3C2)cc1` (single isomer, unassigned), for which, in test [1], the Ratio came out at 17.

For `O=c1cc(CO)cc2n1CC1CNCC2C1` (racemic), in [1], the Ratio is 909. The inhibition in [16] was above 50%. In test [4], this compound yielded a Ki of 0.038 µM.

Turning to `O=c1ccccn1CC1CCCN(Cc2ccccc2)C1` (centres undefined), the Ki in test [9] worked out at 0.54 µM; in test [10], 100 µM; in test [11] it was 91 µM; in test [12], 1.4 µM; in test [13], 54 µM; in test [14], 83 µM. Further, the Ki in test [15] was 4.3 µM.

As for `O=c1ccccn1CC1CCNCC1`, the inhibition constant (Ki) came out at 1.6 µM in test [9]; 80 µM in [11]; 5.4 µM in test [12]; 87 µM in test [13]; 750 µM in test [14]; 12 µM in [15].
